Laboratory results published in ChEMBL document CHEMBL1127064, “A novel series of N-(1-aminoalkylidene)carboximidamides as potential hypoglycemic agents” (1993).
Active and inactive are the calls of the source. The rule behind the calls is not given here.

Experiments:
Rattus norvegicus [1] = experiment: Mean maximum percent lowering of glucose at a single dose of 10 mg/kg, subcutaneously using rat oral glucose tolerance test.; type: functional; conditions: route subcutaneous
How it was run: (§1)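 Rats given a single 10 mg/kg sc dose, calculated as free base. Blood glucose is compared with controls at each time point by unpaired Student's t-test; a significant lowering at any point (95% confidence) counts as active. Each rat's maximum percent lowering from the matched control mean is averaged to give the mean maximum percent lowering.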

Rattus norvegicus [2] = organism: Rattus norvegicus; experiment: Effective dose to produce a 30% maximum decrease of glucose from control; type: functional
How it was run: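 Rats, subcutaneous dosing at 10, 5 and 2.5 mg/kg, calculated as free base. For each rat, the maximum percent lowering of blood glucose from the control group mean at the matched time point is taken. The dose giving a 30% decrease, with its 95% CI, comes from regression of mean maximum percent decrease versus log dose (mg/kg).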

Rattus norvegicus [3] = experiment: Mean maximum percent lowering of glucose was determined at a single dose of 10 mg/kg, subcutaneously using rat oral glucose tolerance test; IA = inactive; type: functional, organism-based; set-up: dose 10 mg/kg; how it was run: as §1

Row | Compound | Lowering (Rattus norvegicus [1]) [%] | ED30 (Rattus norvegicus [2]) [mg/kg] | IA (Rattus norvegicus [3])
1 | CC/C(=N\C(=N\c1ccccc1)N1CCOCC1)N(C)C | 43 | 5.3 | 
2 | CC(C)C(=N)/N=C(/Nc1ccccc1)N1CCOCC1 | 34 |  | 
3 | CC(=O)N/C(C)=N/C(=N/c1ccccc1)N1CCOCC1 | 22 |  | 
4 | CN/C(=N/C(=N/c1ccccc1OC)N1CCOCC1)C(C)C | 21 |  | 
5 | CC(=N/Cc1ccccc1)/N=C(/Nc1ccccc1)N1CCOCC1 | 50 | 4.3 | 
6 | CCC(=N/C)/N=C(/Nc1ccccc1)N1CCOCC1 | 42 |  | 
7 | C/C(=N\C(=N\c1ccccc1)N1CCOCC1)N(C)c1ccccc1 | 20 |  | 
8 | C/C(=N\C(=N\c1ccccc1)N1CCOCC1)N(Cc1ccccc1)c1ccccc1 | 17 |  | 
9 | CN(C)/C(CC(C)(C)C)=N/C(=N/c1ccccc1)N1CCOCC1 | 37 | 5.9 | 
10 | CC(C)/C(=N\C(=N\c1ccccc1)N1CCOCC1)N(C)C | 43 | 4.3 | 
11 | CN1CCC/C1=N\C(=N\c1ccccc1)N1CCOCC1 [LINOGLIRIDE] | 34 | 6.1 | 
12 | CCC/N=C(\N=C(\Nc1ccccc1)N1CCOCC1)C(C)C | 31 |  | 
13 | C/N=C(\N=C(\Nc1ccccc1)N1CCOCC1)C(C)C | 52 | 1.5 | 
14 | CC/N=C(\N=C(\Nc1ccccc1)N1CCOCC1)C(C)C | 26 |  | 
15 | CC/N=C(C)\N=C(\Nc1ccccc1)N1CCOCC1 | 48 | 4.6 | 
16 | CCOC(=O)C/N=C(C)\N=C(\Nc1ccccc1)N1CCOCC1 |  |  | inactive
17 | C/N=C(\N=C(\Nc1ccccc1)N1CCCC1)C(C)C | 43 |  | 
18 | CCCCCC/C(=N\C(=N\c1ccccc1)N1CCOCC1)N(C)C | 31 |  | 
19 | C/C(=N\C(=N\c1ccccc1)N1CCOCC1)N1CCN(C)CC1 |  |  | inactive

Row | Compound | Lowering (Rattus norvegicus [1]) [%] | ED30 (Rattus norvegicus [2]) [mg/kg] | IA (Rattus norvegicus [3])
20 | C/N=C(C)\N=C(\Nc1ccccc1)N1CCOCC1 | 45 | 2.6 | 
21 | CN(C)/C(=N/C(=N/c1ccccc1)N1CCOCC1)C1CCCCC1 | 27 |  | 
22 | CCC/N=C(C)\N=C(\Nc1ccccc1)N1CCOCC1 | 56 | 0.97 | 
23 | CC(=N/CCO)/N=C(/Nc1ccccc1)N1CCOCC1 | 15 |  | 
24 | C/C(=N\C(=N\c1ccccc1)N1CCOCC1)N(C)C | 38 | 6.7 | 
25 | CC(=N/C(C)(C)C)/N=C(/Nc1ccccc1)N1CCOCC1 | 45 | 4.2 | 
26 | C/N=C(\N=C(\Nc1ccc(F)cc1)N1CCOCC1)C(C)C | 42 |  | 
27 | C/C(=N\C(=N\c1ccccc1)N1CCOCC1)N1CCOCC1 | 24 |  | 
28 | CN(C)/C=N/C(=N/c1ccccc1)N1CCOCC1 | 22 |  | 
29 | CN(C)/C(Cc1ccccc1)=N/C(=N/c1ccccc1)N1CCOCC1 | 27 |  | 
30 | CN(C)/C(=N/C(=N/c1ccccc1)N1CCOCC1)c1ccccc1 | 25 |  | 
31 | CC(=N/c1ccccc1)/N=C(/Nc1ccccc1)N1CCOCC1 | 26 |  | 
32 | CCCCN(C)/C(C)=N/C(=N/c1ccccc1)N1CCOCC1 | 33 | 7.6 | 
33 | CC(=N)/N=C(/Nc1ccccc1)N1CCOCC1 | 21 |  | 
34 | CC(=N/S(C)(=O)=O)/N=C(/Nc1ccccc1)N1CCOCC1 |  |  | inactive
35 | C/C(=N\C(=N\c1ccccc1)N1CCOCC1)N1CCCCC1 | 46 | 5.3 | 
36 | CN(C)/C(=N/C(=N/c1ccccc1)N1CCOCC1)C(C)(C)C | 40 | 9.6 | 
37 | CC(C)/N=C(\N=C(\Nc1ccccc1)N1CCOCC1)C(C)C | 23 |  | 
38 | CC(=N/C(C)C)/N=C(/Nc1ccccc1)N1CCOCC1 | 42 | 3.9 | 
